Our source for the AUCt, RatioGI50 and Activity values is ChEMBL document CHEMBL1800056, “Discovery of 2-(6-{[(6-fluoroquinolin-2-yl)methyl]amino}bicyclo[3.1.0]hex-3-yl)-N-hydroxypyrimidine-5-carboxamide (CHR-3996), a class I selective orally active histone deacetylase inhibitor” (J Med Chem, 2010).

Active and inactive are the calls of the source. The rule behind the calls is not given here.

For data set [1], the system named is Rattus norvegicus. Briefly: AUC (0 to t) in rat at 1 mg/kg, iv. Also on record: dose 1 mg/kg, route intravenous. The format is ADME, organism-based, Plasma. The settings on record: in vivo. In outline: (§1)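 Rat single dose, iv 1 mg/kg or po 10 mg/kg, both in 1% DMSO-HPβC (11.25% w/v). AUC0-t in ng h/mL, clearance in (mL/min)/kg, t1/2 in h, F in %.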
In data set [2] the test system is Rattus norvegicus. In words: AUC (0 to t) in rat at 10 mg/kg, po. In kind it is ADME, organism-based, Plasma. The arrangement: dose 10 mg/kg, route oral. The settings on record: in vivo. In outline:
as §1

A further data set has as its system HepG2. Briefly: Ratio of GI50 for SAHA to compound for human HepG2 cells after 72 hrs by WST-1 assay. The format is functional. In outline:
(§2)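 Cells seeded at (1-5) × 10³/well in serum-containing medium and grown 24 h at 37 °C, 5% CO₂. They were then exposed for 72 h to HDAC inhibitor (0.6-10000 nM), with SAHA run alongside in the same panel. WST-1 was added for the final 4 h and read at 450 nm (650 nm reference). GI50 taken as 50% inhibition of the vehicle response, n = 6.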

In the next data set the test system is A549. In words: Ratio of GI50 for SAHA to compound for human A549 cells after 72 hrs by WST-1 assay. The format is functional. An outline of the steps:
as §2

Another data set has as its system COR-L23. Briefly: Ratio of GI50 for SAHA to compound for doxorubicin-resistant human COR-L23 cells after 72 hrs by WST-1 assay. The format is functional. An outline of the steps:
as §2

Another data set concerns U-937. Briefly: Ratio of GI50 for SAHA to compound for human U937 cells after 72 hrs by WST-1 assay. The format is functional. An outline of the steps:
as §2

A short description of data set [3]: Ratio of GI50 for SAHA to compound for human […] cells after 72 hrs by WST-1 assay. In kind it is functional. In outline:
as §2

The subject of a further data set is LoVo. Briefly: Antitumor activity against human LoVo cells xenografted in nude BALB/c mouse assessed as reduction in tumor volume at 25 mg/kg, po administered QD for 19 days. In kind it is functional, organism-based. Also on record: dose 25 mg/kg. In outline: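 LoVo colorectal xenograft grown subcutaneously in female BALB/c nude mice, run at EpiStem. Compound given orally daily at 25 or 50 mg/kg; tumor volume followed.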

For the molecule `O=C(NO)c1cnc(N2C[C@@H]3[C@H](C2)[C@H]3NCc2ccc3cc(F)ccc3n2)nc1` [NANATINOSTAT], the AUCt worked out at 124 ng·h/mL with Rattus norvegicus [1] and 102 ng·h/mL in the data set with Rattus norvegicus [2]. For the same molecule, the RatioGI50 in the data set on HepG2 was 20; with A549 it was 22.8; with COR-L23, 5; with U-937 it was 8.7; in data set [3], 19. Besides, in the data set on LoVo, the result was Active.
